Activity calls are given as the source filed them. The calls are words filed in the database; no cut-off is given here.
What was measured:
TC-32 [1] = assay: Cytotoxicity against human TC-32 cells assessed as reduction in cell viability incubated for 48 hrs by CellTiter-Blue reagent based […] assay; format: functional; conditions: TC-32, 48 h
How it was run: (§1)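 Cells seeded and grown to 60–80% confluency (usually 18–24 h), then treated 48 h with a range of concentrations prepared in each line's medium. CellTiter-Blue reagent added at the end of treatment and incubated 3–5 h at 37 °C, 5% CO₂. Fluorescence read at 560 nm excitation and 590 nm emission. IC50 from nonlinear regression, log(inhibitor) vs. normalized response.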

[2] = Cytotoxicity against human SK-ES cells assessed as reduction in cell viability incubated for 48 hrs by CellTiter-Blue reagent based […] assay; format: functional
How it was run: (§2)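 Cells grown in their own media at 37 °C, 5% CO2, mycoplasma-tested. At 60–80% confluency, treated 48 h with a range of concentrations made in medium. CellTiter-Blue added for 3–5 h at 37 °C, fluorescence read at ex 560/em 590 nm. IC50 from nonlinear regression (log(inhibitor) vs normalized response); mean ± SD of duplicate or triplicate determinations.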

143B = assay: Cytotoxicity against human 143B cells assessed as reduction in cell viability incubated for 48 hrs by CellTiter-Blue reagent based […] assay; format: functional; how it was run: as §2
U2OS [3] = assay: Cytotoxicity against human U2OS cells assessed as reduction in cell viability incubated for 48 hrs by CellTiter-Blue reagent based […] assay; format: functional; how it was run: as §1
[4] = Cytotoxicity against human STA-ET-7.2 cells assessed as reduction in cell viability incubated for 48 hrs by CellTiter-Blue reagent based […] assay; format: functional; conditions: STA-ET-7.2, 48 h
PC-3 = assay: Cytotoxicity against human PC-3 cells assessed as reduction in cell viability incubated for 48 hrs by CellTiter-Blue reagent based […] assay; format: functional; conditions: PC-3, 48 h; how it was run: as §2
SAOS-2 = assay: Cytotoxicity against human SAOS-2 cells assessed as reduction in cell viability incubated for 48 hrs by CellTiter-Blue reagent based […] assay; format: functional; conditions: SAOS-2, 48 h; how it was run: as §1
U-87 MG = assay: Cytotoxicity against human U-87 MG cells assessed as reduction in cell viability incubated for 48 hrs by CellTiter-Blue reagent based […] assay; format: functional, U-87MG ATCC; how it was run: as §2
[5] = Cytotoxicity against human MHH-ES cells assessed as reduction in cell viability incubated for 48 hrs by CellTiter-Blue reagent based […] assay; format: functional
A549 = assay: Cytotoxicity against human A549 cells assessed as reduction in cell viability incubated for 48 hrs by CellTiter-Blue reagent based […] assay; format: functional; conditions: A549, 48 h
TC-32 [6] = assay: Inhibition of DNA synthesis in human TC-32 cells assessed as induction of DNA damage by measuring gammaH2AX phosphorylation at 20 to 80 uM incubated for 6 hrs by western blot analysis; format: toxicity, cell-based; conditions: tc-32, 6 h, dose 20-80 µM
How it was run: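 TC-32 cells treated 6 h at 20, 40 or 80 μM. Total lysates immunoblotted for H2A.X and Ser139-phosphorylated γH2A.X. Actin used as loading control and for normalization. Bands quantified by densitometry.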

SJRH30 = assay: Cytotoxicity against human Rh30 cells assessed as reduction in cell viability incubated for 48 hrs by CellTiter-Blue reagent based […] assay; format: functional; conditions: SJRH30, 48 h
RD = assay: Cytotoxicity against human RD cells assessed as reduction in cell viability incubated for 48 hrs by CellTiter-Blue reagent based […] assay; format: functional; how it was run: as §2
U2OS [7] = assay: Induction of apoptosis in human U2OS cells assessed as increase in hypodiploid subG1 population at 10 to 40 uM incubated for 48 hrs by propidium iodide staining based flow cytometry; format: functional, cell-based; conditions: dose 10-40 µM
How it was run: (§3)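 Treatment same as the apoptosis blots (48 h; 0.1–0.4 μM or 10–40 μM). Adherent cells trypsinized and pooled with floating cells, then washed in PBS. Fixed in ice-cold 70% ethanol 1 h on ice, rehydrated, RNase A 100 μg/mL. Stained with propidium iodide at 50 μg/mL final for 1 h on ice. Sub-G1 fraction read by flow cytometry.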

[8] = Cytotoxicity against human HEK293 cells assessed as reduction in cell viability incubated for 48 hrs by CellTiter-Blue reagent based […] assay; format: toxicity; how it was run: as §2
CD99 antigen [9] = target: T1, CD99 antigen (Homo sapiens, UniProt P14209); assay: Binding affinity to N-terminal biotin-tagged recombinant human CD99 extracellular domain (23 to 122 residues) expressed in Escherichia coli BL21(DE3) by surface plasmon resonance analysis
T1 sequence (P14209 whole entry): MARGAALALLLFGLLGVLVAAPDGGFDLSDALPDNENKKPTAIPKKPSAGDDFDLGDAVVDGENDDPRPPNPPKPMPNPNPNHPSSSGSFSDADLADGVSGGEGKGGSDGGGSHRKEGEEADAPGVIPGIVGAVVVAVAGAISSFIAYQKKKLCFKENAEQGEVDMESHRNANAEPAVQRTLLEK
How it was run: (§4)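 Bacterially expressed recombinant CD99 extracellular domain amine-coupled to CM5 chip (10 mM sodium acetate pH 4.0, ~3500 RU). Analytes injected at various concentrations in PBS-P pH 7.4 + 1% DMSO at 50 μL/min. Contact time 60 s, dissociation 300 s, regeneration with 15 s H3PO4 pulse. Duplicate injections; sensorgrams fitted to 1:1 kinetic model.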

TC-32 [10] = assay: Induction of apoptosis in human TC-32 cells assessed as caspase-3 cleavage at 10 to 40 uM incubated for 48 hrs by western blot analysis; format: functional, cell-based; conditions: dose 10-40 µM
How it was run: (§5)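 Cells treated 48 h with three concentrations per agent (0.1, 0.2 or 0.4 μM for one; 10, 20 or 40 μM for another). Total cell lysates immunoblotted for PARP and caspase 3 and their cleaved products. Actin used as loading control and for normalization. ECL signal imaged on PVDF, bands quantified by densitometry.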

[11] = target: T2, CD99 antigen (Homo sapiens) (UniProt P14209); assay: Binding affinity to N-terminal biotin-tagged recombinant human CD99 extracellular domain (23 to 122 residues) expressed in Escherichia coli BL21(DE3) assessed as association rate constant by surface plasmon resonance analysis; how it was run: as §4
T2 sequence (whole entry): T1 sequence (P14209 whole entry)

[12] = Cytotoxicity against human TC71 cells assessed as reduction in cell viability incubated for 48 hrs by CellTiter-Blue reagent based […] assay; format: functional; conditions: TC-71, 48 h; how it was run: as §1
CD99 antigen [13] = target: T1, CD99 antigen; assay: Binding affinity to N-terminal biotin-tagged recombinant human CD99 extracellular domain (23 to 122 residues) expressed in Escherichia coli BL21(DE3) assessed as dissociation rate constant by surface plasmon resonance analysis; how it was run: as §4
HeLa = assay: Cytotoxicity against human HeLa cells assessed as reduction in cell viability incubated for 48 hrs by CellTiter-Blue reagent based […] assay; format: functional; how it was run: as §2
TC-32 [14] = assay: Induction of apoptosis in human TC-32 cells assessed as increase in hypodiploid subG1 population at 10 to 40 uM incubated for 48 hrs by propidium iodide staining based flow cytometry; format: functional, cell-based; conditions: dose 10-40 µM; how it was run: as §3
HOS = assay: Cytotoxicity against human HOS cells assessed as reduction in cell viability incubated for 48 hrs by CellTiter-Blue reagent based […]; format: functional; how it was run: as §2
TC-32 [15] = assay: Induction of apoptosis in human TC-32 cells assessed as PARP cleavage at 10 to 40 uM incubated for 48 hrs by western blot analysis; format: functional, cell-based; conditions: dose 10-40 µM; how it was run: as §5
[16] = Cytotoxicity against human COG-E-352 cells assessed as reduction in cell viability incubated for 48 hrs by CellTiter-Blue reagent based […] assay; format: functional; conditions: COG-E-352, 48 h; how it was run: as §2
[17] = Cytotoxicity against human A4573 cells assessed as reduction in cell viability incubated for 48 hrs by CellTiter-Blue reagent based […] assay; format: functional; conditions: A4573, 48 h; how it was run: as §1
A 172 = assay: Cytotoxicity against human A-172 cells assessed as reduction in cell viability incubated for 48 hrs by CellTiter-Blue reagent based […] assay; format: functional; conditions: A 172, 48 h; how it was run: as §2
U2OS [18] = assay: Induction of apoptosis in human U2OS cells assessed as PARP cleavage at 10 to 40 uM incubated for 48 hrs by western blot analysis; format: functional, cell-based; conditions: dose 10-40 µM; how it was run: as §5
[19] = Cytotoxicity against human MG-63.3 cells assessed as reduction in cell viability incubated for 48 hrs by CellTiter-Blue reagent based […] assay; format: functional; conditions: MG-63.3, 48 h; how it was run: as §2
U2OS [20] = assay: Induction of apoptosis in human U2OS cells assessed as caspase-3 cleavage at 10 to 40 uM incubated for 48 hrs by western blot analysis; format: functional, cell-based; conditions: dose 10-40 µM; how it was run: as §5
U2OS [21] = assay: Induction of apoptosis in human U2OS cells assessed as increase in hypodiploid subG1 population at 4 to 16 uM incubated for 48 hrs by propidium iodide staining based flow cytometry; format: functional, cell-based; conditions: dose 4-16 µM
How it was run: (§6)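 Cells treated 48 h at 4, 8 or 16 μM, then adherent and floating cells pooled, fixed in ice-cold 70% ethanol 1 h, treated with RNase A 100 μg/mL, stained with propidium iodide 50 μg/mL for 1 h on ice. Sub-G1 fraction measured by flow cytometry.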

[22] = target: T2, CD99 antigen (Homo sapiens); assay: Binding affinity to CD99 in human TC71 cells assessed as protein stabilization at 80 uM incubated for 30 mins and measured at 51 to 99 degC by CETSA analysis; format: cell-based
How it was run: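 TC-71 cell lysate mixed with compound at 80 μM final, aliquots heated at various temperatures; thermally stable CD99 remaining in solution detected by western blot with anti-CD99 antibody and quantified by densitometry relative to untreated lysate.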

TC-32 [23] = assay: Induction of apoptosis in human TC-32 cells assessed as caspase-3 cleavage at 4 to 16 uM incubated for 48 hrs by western blot analysis; format: functional, cell-based; conditions: dose 4-16 µM
How it was run: (§7)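 TC-32 cells treated 48 h at 4, 8 or 16 μM; total lysates immunoblotted for cleaved PARP and cleaved caspase 3, actin as loading and normalization control; ECL imaging with densitometry.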

TC-32 [24] = assay: Induction of apoptosis in human TC-32 cells assessed as PARP cleavage at 4 to 16 uM incubated for 48 hrs by western blot analysis; format: functional, cell-based; conditions: dose 4-16 µM; how it was run: as §7
TC-32 [25] = assay: Induction of apoptosis in human TC-32 cells assessed as increase in hypodiploid subG1 population at 4 to 16 uM incubated for 48 hrs by propidium iodide staining based flow cytometry; format: functional, cell-based; conditions: dose 4-16 µM; how it was run: as §6
U2OS [26] = assay: Induction of apoptosis in human U2OS cells assessed as PARP cleavage at 4 to 16 uM incubated for 48 hrs by western blot analysis; format: functional, cell-based; conditions: dose 4-16 µM
How it was run: (§8)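 U-2 OS cells treated 48 h at 4, 8 or 16 μM; total lysates immunoblotted for cleaved PARP and cleaved caspase 3, actin as loading and normalization control.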

U2OS [27] = assay: Induction of apoptosis in human U2OS cells assessed as caspase-3 cleavage at 4 to 16 uM incubated for 48 hrs by western blot analysis; format: functional, cell-based; conditions: dose 4-16 µM; how it was run: as §8

Row | SMILES | IC50 (TC-32 [1]) | IC50 [2] | IC50 (143B) | IC50 (U2OS [3]) | IC50 [4] | IC50 (PC-3) | IC50 (SAOS-2) | IC50 (U-87 MG) | IC50 [5] | IC50 (A549) | IC50 (SJRH30) | IC50 (RD) | IC50 at 48 h [8] | Kd (CD99 antigen [9]) | Ka [11] | IC50 [12] | Kd (CD99 antigen [13]) | IC50 (HeLa) | IC50 (HOS) | IC50 [16] | further results
1 | Nc1nc(-c2cccnc2)nc2c1ncn2[C@@H]1O[C@H](CO)[C@@H](O)[C@@H]1F | 58.7 µM | 60 µM | > 368 µM | ≥ 400 µM | 60 µM | > 400 µM | ≥ 400 µM | > 400 µM | 60 µM | > 400 µM | > 368 µM | > 400 µM | > 368 µM | 1.8 µM | 335 M⁻¹ s⁻¹ | 19.9 µM | 598.2 10^-6/s | > 400 µM | > 400 µM | 60 µM | Activity (TC-32 [6]): Non-Toxic; Activity (U2OS [7]): inactive; Activity (TC-32 [10]): Active; Activity (TC-32 [14]): Active; Activity (TC-32 [15]): Active; IC50 [17]: 45.1 µM; IC50 (A 172): > 400 µM; Activity (U2OS [18]): inactive; IC50 [19]: > 368 µM; Activity (U2OS [20]): inactive
2 | Nc1nc(Cl)nc2c1ncn2[C@@H]1O[C@H](COC(C(=O)O)C(=O)O)[C@@H](O)[C@@H]1F | 27 µM | 27 µM | > 341 µM | ≥ 400 µM | 27 µM | > 400 µM | ≥ 400 µM | > 400 µM | 27 µM | > 400 µM | > 341 µM | > 400 µM | > 341 µM | 1.5 µM | 1700 M⁻¹ s⁻¹ | 5.17 µM | 2467 10^-6/s | > 400 µM | > 400 µM | 27 µM | Activity (U2OS [21]): inactive; Activity [22]: Active; Activity (TC-32 [23]): Active; Activity (TC-32 [24]): Active; Activity (TC-32 [25]): Active; Activity (U2OS [26]): inactive; IC50 [17]: 27 µM; IC50 (A 172): > 341 µM; Activity (U2OS [27]): inactive; IC50 [19]: > 341 µM
